Source: ChEMBL document CHEMBL1128437, “Derivatives of 17-phenyl-18,19,20-trinorprostaglandin F2 alpha isopropyl ester: potential antiglaucoma agents” (J Med Chem, 1995)

Assays:
Monkey [1] = assay: The maximal difference in Intraocular Pressure (IOP) measured in treated and control eyes. The effect was tested in monkey at a dose of 1.0 (ug/eye); type: functional, Cercopithecidae
Outline: (§1)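 Cynomolgus monkeys trained for IOP measurement were sedated with ketamine (2–3 mg/kg) for transport and seated in restraint chairs under oxibuprocain local anaesthesia. One eye received a 10 µL drop of drug in 0.9% NaCl/0.5% polysorbate 80; the fellow eye received vehicle. IOP was read by pneumatonometer calibrated for monkey eyes before dosing and at 1, 2, 4 and 6 h. Matched-pair t test, n = 6.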

Felis catus [2] = species: Felis catus; assay: The maximal difference in Intraocular Pressure (IOP) between treated and control eyes. The effect was tested in cats at a dose of 1.0 (ug/eye); type: functional
Outline: (§2)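 Domestic female cats, 2–3 kg, trained for IOP measurement. One eye received a topical drop (20 µL) of drug in 0.9% NaCl with 0.5% polysorbate 80; the other eye received vehicle. IOP was read by pneumatonometer under oxibuprocain local anaesthesia before dosing and at 1, 3, 6 and 23 h. The maximal treated-minus-control difference was taken. Area between curves is the treated-eye AUC minus control-eye AUC, per animal.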

Monkey [3] = assay: The maximal difference in Intraocular Pressure (IOP) measured in treated and control eyes. The effect was tested in monkey at a dose of 3.0 (ug/eye); type: functional, Cercopithecidae; outline: as §1
Oryctolagus cuniculus [4] = species: Oryctolagus cuniculus; assay: The maximal difference in conjunctival hyperemia between treated and control eyes. The effect was tested in rabbit at a dose of 0.5 (ug/eye)
Monkey [5] = assay: The mean area between curves for Intraocular Pressure (IOP) measured in treated and control eyes. The effect was tested in monkey at a dose of 1.0 (ug/eye); type: functional, Cercopithecidae; outline: as §1
Monkey [6] = assay: The mean area between curves for Intraocular Pressure (IOP) measured in treated and control eyes. The effect was tested in monkey at a dose of 3.0 (ug/eye); type: functional, Cercopithecidae; outline: as §1
Oryctolagus cuniculus [7] = species: Oryctolagus cuniculus; assay: The mean area between curves for conjunctival hyperemia between treated and control eyes. The effect was tested in rabbit at a dose of 0.5 (ug/eye)
Felis catus [8] = species: Felis catus; assay: The maximal difference in […] pupil diameter between treated and control eyes. The effect was tested in cats at a dose of 1.0 (ug/eye); type: functional
Outline: (§3)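 Trained female cats, 2–3 kg, were dosed unilaterally with one 20 µL topical drop of drug in 0.9% NaCl/0.5% polysorbate 80, with vehicle in the contralateral eye. Horizontal pupil diameter was measured with a millimetre ruler under constant 10 lux illumination before dosing and at 1, 3, 6 and 23 h. Reported as maximal treated–control difference or as area between curves, per animal.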

Felis catus [9] = species: Felis catus; assay: The mean area between curves for Intraocular Pressure (IOP) measured in treated and control eyes. The effect was tested in cats at a dose of 1.0 (ug/eye); type: functional; outline: as §2
Felis catus [10] = species: Felis catus; assay: The mean area between curves for pupil diameter between treated and control eyes. The effect was tested in cats at a dose of 1.0 (ug/eye); type: functional; outline: as §3
Felis catus [11] = species: Felis catus; assay: The mean ocular irritation in the treated eyes. An arbitrary scale of from 0 to 3 was used, 0 indicates absence of irritation and 3 complete closure of the lids. The effect was tested in cats at a dose of 1.0 (ug/eye); type: functional
Outline: (§4)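 Ocular irritation was scored in the treated eye of trained female cats, 2–3 kg. Drug was given as one topical 20 µL drop in 0.9% NaCl with 0.5% polysorbate 80. The contralateral eye got vehicle only.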

Felis catus [12] = species: Felis catus; assay: The mean ocular irritation in the treated eyes. An arbitrary scale of from 0 to 3 was used, 0 indicates absence of irritation and 3 complete closure of the lids. The effect was tested in cats at a dose of 3.0 (ug/eye); type: functional; outline: as §4
Felis catus [13] = species: Felis catus; assay: The maximal difference in Intraocular Pressure (IOP) between treated and control eyes. The effect was tested in cats at a dose of 3.0 (ug/eye); type: functional; outline: as §2
Felis catus [14] = species: Felis catus; assay: The mean area between curves for Intraocular Pressure (IOP) measured in treated and control eyes. The effect was tested in cats at a dose of 3.0 (ug/eye); type: functional; outline: as §2
Oryctolagus cuniculus [15] = species: Oryctolagus cuniculus; assay: The mean area between curves for conjunctival hyperemia between treated and control eyes. The effect was tested in rabbit at a dose of 0.1 (ug/eye)
Felis catus [16] = species: Felis catus; assay: The mean area between curves for pupil diameter between treated and control eyes. The effect was tested in cats at a dose of 3.0 (ug/eye); type: functional; outline: as §3
Monkey [17] = assay: The mean area between curves for Intraocular Pressure (IOP) measured in treated and control eyes. The effect was tested in monkey at a dose of 10.0 (ug/eye); type: functional, Cercopithecidae; outline: as §1
Felis catus [18] = species: Felis catus; assay: The maximal difference in […] pupil diameter between treated and control eyes. The effect was tested in cats at a dose of 3.0 (ug/eye); type: functional; outline: as §3
Monkey [19] = assay: The maximal difference in Intraocular Pressure (IOP) measured in treated and control eyes. The effect was tested in monkey at a dose of 10.0 (ug/eye); type: functional, Cercopithecidae; outline: as §1
Oryctolagus cuniculus [20] = species: Oryctolagus cuniculus; assay: The maximal difference in conjunctival hyperemia between treated and control eyes. The effect was tested in rabbit at a dose of 0.1 (ug/eye)
Felis catus [21] = species: Felis catus; assay: The mean ocular irritation in the treated eyes. An arbitrary scale of from 0 to 3 was used, 0 indicates absence of irritation and 3 complete closure of the lids. The effect was tested in cats at a dose of 10.0 (ug/eye); type: functional; outline: as §4
Felis catus [22] = species: Felis catus; assay: The mean area between curves for Intraocular Pressure (IOP) measured in treated and control eyes. The effect was tested in cats at a dose of 10.0 (ug/eye); type: functional; outline: as §2
Felis catus [23] = species: Felis catus; assay: The maximal difference in Intraocular Pressure (IOP) between treated and control eyes. The effect was tested in cats at a dose of 10.0 (ug/eye); type: functional; outline: as §2
Felis catus [24] = species: Felis catus; assay: The maximal difference in […] pupil diameter between treated and control eyes. The effect was tested in cats at a dose of 10.0 (ug/eye); type: functional; outline: as §3
Felis catus [25] = species: Felis catus; assay: The mean area between curves for pupil diameter between treated and control eyes. The effect was tested in cats at a dose of 10.0 (ug/eye); type: functional; outline: as §3
Monkey [26] = assay: The maximal difference in Intraocular Pressure (IOP) between treated and control eyes. The effect was tested in monkey at a dose of 3.0 (ug/eye); type: functional, Cercopithecidae; outline: as §1
Felis catus [27] = species: Felis catus; assay: 66 The maximal difference in Intraocular Pressure (IOP) between treated and control eyes. The effect was tested in cats at a dose of 3.0 (ug/eye); type: functional; outline: as §2

| Structure (SMILES) | Imax (Monkey [1]) [mmHg] | Imax (Felis catus [2]) [mmHg] | Imax (Monkey [3]) [mmHg] | Hmax (Oryctolagus cuniculus [4]) | I ABC (Monkey [5]) | I ABC (Monkey [6]) | H ABC (Oryctolagus cuniculus [7]) | Pmax (Felis catus [8]) [mm] | I ABC (Felis catus [9]) | P ABC (Felis catus [10]) | Irritation (Felis catus [11]) [arbitrary units] | Irritation (Felis catus [12]) [arbitrary units] | Imax (Felis catus [13]) [mmHg] | I ABC (Felis catus [14]) | P ABC (Felis catus [16]) | I ABC (Monkey [17]) | Pmax (Felis catus [18]) [mm] | Imax (Monkey [19]) [mmHg] | further results |
| --- | --- | --- | --- | --- | --- | --- | --- | --- | --- | --- | --- | --- | --- | --- | --- | --- | --- | --- | --- |
| CC(C)OC(=O)CCC/C=C\C[C@@H]1[C@@H](/C=C/[C@@H](O)CCc2ccccc2)[C@H](O)C[C@@H]1O | <-3.3 | 2.7 | -2.9 | <1.5 | <-5.8 | -5.9 | <-4 | < 9.7 | <36.9 | -126 | 0 | – | – | – | – | – | – | – | – |
| CC(C)OC(=O)CCC/C=C\C[C@@H]1[C@@H](/C=C/[C@@H](O)CCc2ccc(-c3ccccc3)cc2)[C@H](O)C[C@@H]1O | – | -1 | <0.8 | <0.4 | – | 3 | 1.2 | < -1.5 | -10 | <-18.3 | 0.8 | 1.6 | <-6 | <-99.3 | <-4.9 | <6.1 | -0.8 | <1.4 | H ABC (Oryctolagus cuniculus [15]): 0.2; Hmax (Oryctolagus cuniculus [20]): 0.2 |
| Cc1cccc(CC[C@H](O)/C=C/[C@@H]2[C@@H](C/C=C\CCCC(=O)OC(C)C)[C@@H](O)C[C@H]2O)c1 | <-2.5 | -1 | <-0.6 | <1.6 | -3.6 | -0.1 | <4.9 | < -6.8 | -17 | <-85 | 0.3 | 0.1 | 1.2 | 8 | <-122 | – | < -8.3 | – | Irritation (Felis catus [21]): 0 arbitrary units; I ABC (Felis catus [22]): 14.1; Imax (Felis catus [23]): 2.3 mmHg; Pmax (Felis catus [24]): < -8.8 mm; P ABC (Felis catus [25]): <-149 |
| CC(C)OC(=O)CCC/C=C\C[C@@H]1[C@@H](/C=C/[C@@H](O)CCc2ccc(-c3ccco3)cc2)[C@H](O)C[C@@H]1O | – | – | – | -0.1 | – | 0.5 | -0.2 | – | – | – | – | 0.6 | <-5 | -76.1 | -6 | – | -0.6 | – | Imax (Monkey [26]): 0.3 mmHg |
| Cc1ccc(CC[C@H](O)/C=C/[C@@H]2[C@@H](C/C=C\CCCC(=O)OC(C)C)[C@@H](O)C[C@H]2O)cc1 | – | -1 | <-1.6 | <1.5 | – | -3.8 | 4.4 | < -3.5 | -4.3 | <-46 | 0.2 | 0 | -1.3 | -28 | <-73 | -3.5 | < -6 | -1.5 | – |
| CC(C)OC(=O)CCC/C=C\C[C@@H]1[C@@H](/C=C/[C@@H](O)CCc2ccc(-c3ccsc3)cc2)[C@H](O)C[C@@H]1O | – | <-4 | – | 0.3 | – | – | <0.8 | -1 | -63.2 | -3.3 | 0.2 | 0.6 | – | <-66 | <-9.2 | – | < -1.2 | – | Imax (Felis catus [27]): -5 mmHg |
